Measured values reported in ChEMBL document CHEMBL1134609, “Dinuclear alkyldiamine platinum antitumor compounds: a structure-activity relationship study” (J Med Chem, 2001).
pIC50: −log10 of the molar value.

Assays:
[1] = Resistance factor was determined using the ratio of cytotoxicity of both the cell lines; format: functional
L1210 = assay: Cytotoxicity against L1210/0 cell line of murine leukemia; format: functional, cell-based, Mus musculus
Method in brief: (§1)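 Murine leukemia L1210/0 (wild-type) or L1210/2 (cisplatin-resistant) cells in McCoy's 5a + 10% FCS with penicillin/streptomycin; 5 × 10⁴ cells/mL pre-cultured 24 h at 37 °C, 5% CO2. Then treated with at least three platinum concentrations (fresh water stocks diluted in medium). Cells counted in a counting chamber after 72 h. IC50 = concentration reducing growth to 50% of control; each concentration tested in ≥2 independent experiments.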

L1210/2 = assay: Cytotoxicity in cisplatin-resistant L1210/2 cell lines; format: functional, cell-based, Mus musculus; method in brief: as §1

Sequence	RF [1]	pIC50 (L1210)	pIC50 (L1210/2)
CISPLATIN [listing 1 of 2 here]	3.1	–	–
CISPLATIN [listing 2 of 2 here]	–	5.82	5.34
TRANSPLATIN [listing 1 of 2 here]	–	4.80	4.66
TRANSPLATIN [listing 2 of 2 here]	1.4	–	–
